Source: ChEMBL document CHEMBL1629616 (Antimicrob Agents Chemother, 2009)

Legend:
[1] = target: CYP2D6 (Homo sapiens, UniProt P10635); test: Inhibition of CYP2D6 in human liver microsomes assessed as dextromethorphan O-demethylation at 100 uM after 30 mins; format: ADME, Microsome; settings: probe dextromethorphan (O-demethylation)
[2] = Inhibition of CYP3A using midazolam as probe; format: ADME
Method in brief: (§1)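 1′-Hydroxymidazolam measured by HPLC-UV at 230 nm with desmethyldiazepam internal standard. IC50 from log concentration versus percent activity remaining.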

[3] = target: T1, Cytochrome P450 2B6 (Homo sapiens, UniProt P20813); test: Inhibition of CYP2B6 in human liver microsomes assessed as metabolite formation at 10 uM preincubated for 60 mins; format: ADME, Microsome
T1 sequence (P20813 whole entry): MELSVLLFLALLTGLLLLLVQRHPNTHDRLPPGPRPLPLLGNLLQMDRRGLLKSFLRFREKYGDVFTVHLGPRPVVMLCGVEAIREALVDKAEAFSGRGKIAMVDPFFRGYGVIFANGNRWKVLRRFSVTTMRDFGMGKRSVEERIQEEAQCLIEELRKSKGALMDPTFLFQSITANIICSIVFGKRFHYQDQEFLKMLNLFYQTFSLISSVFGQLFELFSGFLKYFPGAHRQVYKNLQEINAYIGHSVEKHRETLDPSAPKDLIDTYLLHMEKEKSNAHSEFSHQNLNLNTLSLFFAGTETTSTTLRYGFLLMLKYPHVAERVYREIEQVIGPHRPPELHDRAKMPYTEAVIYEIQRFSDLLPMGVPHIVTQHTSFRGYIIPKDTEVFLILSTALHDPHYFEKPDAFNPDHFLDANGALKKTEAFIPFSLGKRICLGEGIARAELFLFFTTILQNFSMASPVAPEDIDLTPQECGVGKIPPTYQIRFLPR

[4] = Inhibition of CYP3A using nifedipine as probe; format: ADME
[5] = target: T1, Cytochrome P450 2B6; test: Inhibition of CYP2B6 in human liver microsomes assessed as efavirenz 8-hydroxylation at 10 uM after 60 mins; format: ADME, Microsome; settings: 1 h
[6] = target: T1, Cytochrome P450 2B6; test: Inhibition of CYP2B6 in human liver microsomes assessed as bupropion 4-hydroxylation after 15 mins by Dixon plot analysis; format: ADME, Microsome
[7] = target: T2, CYP2C8 (Homo sapiens, UniProt P10632); test: Inhibition of CYP2C8 in human liver microsomes assessed as amodiquine N-deethylation at 100 uM after 15 mins; format: ADME, Microsome; settings: probe amodiquine (N-deethylation)
T2 sequence (P10632 whole entry): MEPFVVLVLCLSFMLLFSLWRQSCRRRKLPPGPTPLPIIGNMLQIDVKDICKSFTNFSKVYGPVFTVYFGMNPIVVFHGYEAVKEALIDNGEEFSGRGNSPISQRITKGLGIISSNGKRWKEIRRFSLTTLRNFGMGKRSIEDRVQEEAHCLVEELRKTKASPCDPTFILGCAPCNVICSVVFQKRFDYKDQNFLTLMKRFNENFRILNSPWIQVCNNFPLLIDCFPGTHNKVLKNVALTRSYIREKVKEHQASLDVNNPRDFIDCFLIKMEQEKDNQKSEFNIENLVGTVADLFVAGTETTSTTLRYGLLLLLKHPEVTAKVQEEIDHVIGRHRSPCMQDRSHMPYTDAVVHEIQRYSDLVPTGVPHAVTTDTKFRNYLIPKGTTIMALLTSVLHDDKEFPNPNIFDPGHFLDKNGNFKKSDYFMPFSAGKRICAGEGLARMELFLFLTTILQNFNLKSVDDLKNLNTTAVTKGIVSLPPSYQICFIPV

[8] = target: T1, Cytochrome P450 2B6; test: Inhibition of CYP2B6 in human liver microsomes using 8-hydroxyefavirenz as probe after 10 mins; format: ADME, Microsome
[9] = target: CYP3A (Homo sapiens, UniProt P08684+P20815+P24462+Q9HB55); test: Inhibition of CYP3A in human liver microsomes assessed as midazolam 1'- hydroxylation after 5 mins; format: ADME, Microsome; settings: probe midazolam (1'-hydroxylation); method in brief: as §1
[10] = target: T1, Cytochrome P450 2B6; test: Inhibition of CYP2B6 in human liver microsomes using efavirenz as probe after 10 mins; format: ADME, Microsome
Method in brief: (§2)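 Ethyl acetate extraction under alkaline pH; 8-hydroxyefavirenz measured by HPLC-UV at 245 nm with ritonavir internal standard. IC50 from log concentration versus percent activity remaining.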

[11] = target: T1, Cytochrome P450 2B6; test: Inhibition of CYP2B6 in human liver microsomes assessed as bupropion 4-hydroxylation after 15 mins
[12] = Inhibition of CYP3A using felodipine as probe; format: ADME
[13] = target: T1, Cytochrome P450 2B6; test: Inhibition of human CYP2B6 expressed in baculovirus assessed as voriconazole N-oxide formation; format: ADME
[14] = target: T3, CYP1A2 (Homo sapiens, UniProt P05177); test: Inhibition of CYP1A2 in human liver microsomes assessed as phenacetin O-deethylation at 100 uM after 30 mins; format: ADME, Microsome; settings: probe phenacetin (O-deethylation)
T3 sequence (P05177 whole entry): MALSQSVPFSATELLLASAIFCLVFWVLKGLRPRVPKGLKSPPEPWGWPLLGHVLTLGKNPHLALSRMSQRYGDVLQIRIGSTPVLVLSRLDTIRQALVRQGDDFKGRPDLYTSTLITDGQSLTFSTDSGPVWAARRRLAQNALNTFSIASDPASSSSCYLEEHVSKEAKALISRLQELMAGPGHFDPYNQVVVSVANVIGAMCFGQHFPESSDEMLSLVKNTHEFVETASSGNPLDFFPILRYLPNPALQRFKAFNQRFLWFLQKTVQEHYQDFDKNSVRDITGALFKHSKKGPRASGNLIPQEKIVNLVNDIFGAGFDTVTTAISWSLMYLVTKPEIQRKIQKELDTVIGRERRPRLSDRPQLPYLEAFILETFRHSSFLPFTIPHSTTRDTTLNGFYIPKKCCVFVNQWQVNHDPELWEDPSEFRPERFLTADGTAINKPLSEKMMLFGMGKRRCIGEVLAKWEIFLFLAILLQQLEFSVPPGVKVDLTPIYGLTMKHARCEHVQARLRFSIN

[15] = target: T1, Cytochrome P450 2B6; test: Inhibition of CYP2B6 in human liver microsomes assessed as 8-hydroxyefavirenz 14-hydroxylation after 10 mins; format: ADME, Microsome
[16] = target: T1, Cytochrome P450 2B6; test: Inhibition of CYP2B6 in human liver microsomes using bupropion as probe after 15 mins
[17] = target: T1, Cytochrome P450 2B6; test: Inhibition of CYP2B6 in human liver microsomes assessed as efavirenz 8-hydroxylation after 10 mins; format: ADME, Microsome; method in brief: as §2
[18] = Inhibition of CYP3A using testosterone as probe; format: ADME
[19] = target: T4, CYP2A6 (Homo sapiens, UniProt P11509); test: Inhibition of CYP2A6 in human liver microsomes assessed as coumarin 7-hydroxylation at 100 uM after 15 mins; format: ADME, Microsome; settings: probe coumarin (7-hydroxylation)
T4 sequence (P11509 whole entry): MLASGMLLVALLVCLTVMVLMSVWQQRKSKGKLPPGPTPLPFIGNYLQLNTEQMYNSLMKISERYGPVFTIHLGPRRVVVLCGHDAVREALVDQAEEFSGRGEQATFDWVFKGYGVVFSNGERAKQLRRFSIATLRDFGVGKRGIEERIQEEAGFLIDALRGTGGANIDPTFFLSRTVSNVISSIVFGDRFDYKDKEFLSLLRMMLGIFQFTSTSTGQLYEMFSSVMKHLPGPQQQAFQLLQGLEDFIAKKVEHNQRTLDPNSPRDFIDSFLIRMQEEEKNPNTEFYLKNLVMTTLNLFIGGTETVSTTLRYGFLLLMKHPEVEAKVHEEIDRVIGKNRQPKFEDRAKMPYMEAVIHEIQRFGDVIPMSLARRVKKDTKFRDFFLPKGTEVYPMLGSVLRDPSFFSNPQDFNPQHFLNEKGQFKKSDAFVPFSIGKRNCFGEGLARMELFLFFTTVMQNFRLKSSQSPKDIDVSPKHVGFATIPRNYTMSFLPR

[20] = target: T1, Cytochrome P450 2B6; test: Inhibition of CYP2B6 in human liver microsomes at 10 uM preincubated for 5 to 30 mins; format: ADME, Microsome
Method in brief: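 Efavirenz (final 100 μM) then added and incubated 10 min with cofactors. Activity compared with 0-min controls lacking inhibitor and NADPH.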

[21] = target: T1, Cytochrome P450 2B6; test: Inhibition of CYP2B6 in human liver microsomes assessed as efavirenz 8-hydroxylation after 10 mins by Dixon plot analysis; format: ADME, Microsome
Method in brief: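 8-Hydroxyefavirenz measured by HPLC-UV. Ki from nonlinear regression to competitive, noncompetitive and uncompetitive models, chosen using Dixon plots.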

CYP2D6, sequence (P10635 whole entry): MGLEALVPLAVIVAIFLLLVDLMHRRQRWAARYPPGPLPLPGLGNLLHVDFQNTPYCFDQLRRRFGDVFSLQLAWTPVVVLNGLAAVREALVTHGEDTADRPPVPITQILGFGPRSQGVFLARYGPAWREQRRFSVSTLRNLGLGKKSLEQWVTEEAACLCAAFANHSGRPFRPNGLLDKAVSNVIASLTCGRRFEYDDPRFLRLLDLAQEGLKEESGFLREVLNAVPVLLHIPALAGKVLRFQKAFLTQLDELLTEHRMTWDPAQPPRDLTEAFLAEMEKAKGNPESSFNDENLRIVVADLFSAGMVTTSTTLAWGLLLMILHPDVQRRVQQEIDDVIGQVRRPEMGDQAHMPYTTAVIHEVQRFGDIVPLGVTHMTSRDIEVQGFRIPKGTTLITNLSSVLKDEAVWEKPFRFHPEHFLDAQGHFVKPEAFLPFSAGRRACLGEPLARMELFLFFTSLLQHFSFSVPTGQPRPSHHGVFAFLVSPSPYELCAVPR

Compound: C[C@@H](c1ncncc1F)[C@](O)(Cn1cncn1)c1ccc(F)cc1F [VORICONAZOLE]
- inhibition at 0.5 h, 100 µM [1]: < 25%
- IC50 [2]: 10500 nM
- inhibition (INH) [3]: Active
- IC50 [4]: 10500 nM
- inhibition (INH) [5]: Not Active
- Ki [6]: 340 nM
- inhibition at 0.25 h, 100 µM [7]: < 25%
- IC50 [8]: 790 nM
- IC50 at 5 min [9]: 2900 nM
- IC50 [10]: 1710 nM
- IC50 [11]: 1190 nM
- IC50 [12]: 50000 nM
- IC50 [13]: 12200 nM
- inhibition at 0.5 h, 100 µM [14]: < 25%
- IC50 [15]: 790 nM
- IC50 [16]: 1190 nM
- IC50 [17]: 1710 nM
- IC50 [18]: 54000 nM
- inhibition at 0.25 h, 100 µM [19]: < 25%
- inhibition (INH) [20]: Not Active
- Ki [21]: 400 nM
